The test system of data set [1] is K562. The data set is described as follows: Induction of apoptosis in human K562 cells assessed as cell death at 3 uM incubated for 24 hrs by FITC-Annexin V and PI based flow cytometry relative to control. The format is functional. In short, it runs like this: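 K562 cells after ligand treatment dual-stained with annexin V and propidium iodide. Apoptotic cell populations (early and late) scored by flow cytometry dot plot analysis.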

In data set [2] the test system is Quadruplex DNA. The data set is described as follows: Stabilization of G-quadruplex c-KIT2 5-FAM-GGGCGGGCGCGAGGGAGGGG-TAMRA-3 (unknown origin) assessed as change in melting temperature at 10 uM incubated for 1 hr in dark condition by FRET-based melting assay. The format is nucleic-acid assay. In short, it runs like this: (§1)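 FRET melting of dual-fluorophore (FAM/TAMRA) tagged G-quadruplex (200 nM) in 60 mM potassium cacodylate, pH 7.4. The screen used 1 μM ligand; dose series used 1, 3, 5, 7 and 10 μM. ΔTm was taken against the Tm of the same oligonucleotide without ligand.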

Data set [3] concerns the target Quadruplex DNA. The data set is described as follows: Binding affinity to G-quadruplex BCL-2 5-FAM-AGGGGCGGGCGCGGGAGGAAGGGGGCGGGAGCGGGGCTG-TAMRA-3 (unknown origin) assessed as dissociation constant by measuring thermogram by isothermal titration calorimetry (ITC) assay. It counts as nucleic-acid assay. The gist of the method: (§2)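 ITC of ligand binding to folded G4 in 100 mM Tris-KCl buffer, pH 7.4. Kd and stoichiometry were obtained from the isothermal heat curve and binding isotherm.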
A general note: In ITC the heat of successive injections is recorded.

The target in data set [4] is Quadruplex DNA. The data set is described as follows: Binding affinity to G-quadruplex VEGF 5-FAM-CGGGGCGGGCCGGGGGCGGGGT-TAMRA-3 (unknown origin) assessed as dissociation constant by fluorescence spectroscopy assay. The format is nucleic-acid assay. In short, it runs like this: (§3)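 Fluorimetric titration of ligand held at 1.0 μM with increasing concentrations of G4 or dsDNA until saturation. Change in ligand fluorescence intensity was fitted for Kd. Run in 100 mM Tris-KCl buffer, pH 7.4.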

Data set [5] is described as follows: Reduction of BCL-2 oncogene expression in human K562 cells transfected with BCL-2 plasmid construct assessed as reduction in luciferase expression at 6 uM measured after 36 hrs by luciferase reporter assay. It counts as functional. In short, it runs like this: (§4)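 K562 cells were transfected with luciferase plasmids carrying the c-KIT, c-MYC or BCL-2 promoter G4. They were then treated with ligand (3 and 6 μM or 5.5 and 11 μM), and relative luciferase expression was measured.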
A general note: Reporter assays use an easily measured gene product as a stand-in for the process of interest.

Data set [6] deals with Quadruplex DNA. The data set is described as follows: Binding affinity to G-quadruplex BCL-2 5-FAM-AGGGGCGGGCGCGGGAGGAAGGGGGCGGGAGCGGGGCTG-TAMRA-3 (unknown origin) assessed as dissociation constant by fluorescence spectroscopy assay. The format is nucleic-acid assay. The gist of the method: as §3
Data set [7] concerns the target Quadruplex DNA. The data set is described as follows: Binding affinity to G-quadruplex c-KIT1 5-FAM-GGGAGGGCGCTGGGAGGAGGG-TAMRA-3 (unknown origin) assessed as dissociation constant by isothermal titration calorimetry (ITC) assay. It counts as nucleic-acid assay. The gist of the method: as §2
Data set [8] has as its system K562. In words: Induction of apoptosis in human K562 cells assessed as apoptosis incubated for 24 hrs by FITC-Annexin V and PI based flow cytometry. It counts as functional, cell-based. In short, it runs like this:
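K562 cells were treated with ligand (3 and 6 μM or 5.5 and 11 μM) and dual-stained with annexin V and PI. Early and late apoptotic populations were quantified by flow cytometry dot plot analysis.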
For orientation: In flow cytometry, cells or beads pass a laser one at a time.

Data set [9] has as its system Quadruplex DNA. In words: Stabilization of 5-FAM/3-TAMRA labelled G-quadruplex c-KIT1 5-FAM-GGGAGGGCGCTGGGAGGAGGG-TAMRA-3 (unknown origin) assessed as change in melting temperature incubated for 1 hr in dark condition by FRET-based melting assay. It counts as nucleic-acid assay. The following applies: dose 1-10 µM. In short, it runs like this: as §1
In data set [10] the test system is Quadruplex DNA. The data set is described as follows: Stabilization of G-quadruplex c-KIT1 5-FAM-GGGAGGGCGCTGGGAGGAGGG-TAMRA-3 (unknown origin) assessed as change in melting temperature at 1 uM incubated for 1 hr in dark condition by FRET-based melting assay. The format is nucleic-acid assay. In short, it runs like this: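 FRET melting of dual-fluorophore-tagged oligonucleotides (200 nM) in 60 mM potassium cacodylate buffer, pH 7.4, with ligand at 1 μM; ΔTm taken against the ligand-free oligonucleotide Tm as control.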

The target of data set [11] is Quadruplex DNA. In words: Binding affinity to G-quadruplex c-MYC 5-FAM-TGGGGAGGGTGGGGAGGGTGGGGAAGG-TAMRA-3 (unknown origin) assessed as dissociation constant by fluorescence spectroscopy assay. It counts as nucleic-acid assay. In short, it runs like this:
as §3

Data set [12] concerns Quadruplex DNA. In words: Binding affinity to excessive G-quadruplex c-KIT2 5-FAM-GGGCGGGCGCGAGGGAGGGG-TAMRA-3 (unknown origin) assessed as fold increase in fluorescence intensity at 1 uM incubated for 1 hr in dark condition by fluorescence spectroscopy assay. It counts as nucleic-acid assay. In short, it runs like this: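 Fluorimetric titration in 100 mM Tris-KCl buffer, pH 7.4. Ligand fixed at 1.0 μM and titrated with increasing concentrations of each G-quadruplex until fluorescence saturation. The fold increase in ligand fluorescence intensity was read, and Kd was derived from the titration plot.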

Data set [13] in a line: Cytotoxicity against HEK293 cells assessed as cell viability measured after 24 hrs by XTT formazan assay. The format is toxicity, cell-based. The following applies: human.
Data set [14] in a line: Reduction of c-KIT oncogene expression in human K562 cells transfected with c-KIT plasmid construct assessed as reduction in luciferase expression at 3 uM measured after 36 hrs by luciferase reporter assay. It counts as functional. The gist of the method: as §4
Data set [15] has as its system Quadruplex DNA. In words: Stabilization of G-quadruplex BCL2 5-FAM-AGGGGCGGGCGCGGGAGGAAGGGGGCGGGAGCGGGGCTG-TAMRA-3 (unknown origin) assessed as change in melting temperature at 10 uM incubated for 1 hr in dark condition by FRET-based melting assay. It counts as nucleic-acid assay. The gist of the method:
as §1

Data set [16] concerns the target Quadruplex DNA. The data set is described as follows: Binding affinity to G-quadruplex VEGF 5-FAM-CGGGGCGGGCCGGGGGCGGGGT-TAMRA-3 (unknown origin) assessed as dissociation constant by measuring thermogram by isothermal titration calorimetry (ITC) assay. The format is nucleic-acid assay. In short, it runs like this:
as §2

Data set [17] in a line: Induction of cell permeation in human c-KIT-positive K562 cell membrane assessed as fold increase in (G- quadruplex/antibody complex) BG4 foci at 3 uM measured after 24 hrs by immunofluorescence assay. The format is functional. In short, it runs like this: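 K562 cells were treated with ligand (3 or 5.5 μM) and immunostained with G4-specific antibody BG4. Nuclear BG4 foci were counted by confocal microscopy and expressed relative to untreated cells.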

In data set [18] the test system is Quadruplex DNA. The data set is described as follows: Binding affinity to excessive G-quadruplex c-KIT1 5-FAM-GGGAGGGCGCTGGGAGGAGGG-TAMRA-3 (unknown origin) assessed as fold increase in fluorescence intensity at 1 uM incubated for 1 hr in dark condition by fluorescence spectroscopy assay relative to VEGF. It counts as nucleic-acid assay. In short, it runs like this: (§5)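 Ligand (1.0 μM) titrated to saturation with increasing G-quadruplex in 100 mM Tris-KCl buffer, pH 7.4. The value is the ratio of the c-KIT 1 fold change in fluorescence intensity to the fold change obtained with VEGF or c-KIT 2.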

Data set [19] has as its system Quadruplex DNA. In words: Stabilization of G-quadruplex h-TELO 5-FAM-TTGGGTTAGGGTTAGGGTTAGGGA-TAMRA-3 (unknown origin) assessed as change in melting temperature at 10 uM incubated for 1 hr in dark condition by FRET-based melting assay. The format is nucleic-acid assay. In short, it runs like this:
as §1

Data set [20] deals with Quadruplex DNA. The data set is described as follows: Binding affinity to excessive G-quadruplex c-KIT1 5-FAM-GGGAGGGCGCTGGGAGGAGGG-TAMRA-3 (unknown origin) assessed as fold increase in fluorescence intensity at 1 uM incubated for 1 hr in dark condition by fluorescence spectroscopy assay relative to c-KIT2. It counts as nucleic-acid assay. The gist of the method:
as §5

Another data set concerns MCF7. In words: Cytotoxicity against human MCF7 cells assessed as cell viability measured after 24 hrs by XTT formazan assay. It counts as functional, cell-based. Particulars: MCF7, 24 h.

A word on the ΔTm: it is the change in melting temperature against a reference sample. A word on the Kd: it is a measure of binding affinity in units of concentration. Broadly, the inhibition is how much of the control response was suppressed. The term IC50 denotes the concentration needed to halve the response being measured.

For the compound `CN(C)CCCNC(=O)c1ccc(-n2cc(-c3ccc4[nH]c5ccccc5c4c3)nn2)cc1`, the Activity with K562 [1] was 35%; in the data set on K562 [8] it was “Dose-Dependent Effect”; in the data set with Quadruplex DNA [9], “Dose-Dependent Effect”. For the same compound, the ΔTm in the data set on Quadruplex DNA [2] was determined as 18.1 °C; in the data set with Quadruplex DNA [10] it was 20.1 °C; with Quadruplex DNA [15], 12.1 °C; in the data set with Quadruplex DNA [19], 20.3 °C. Moreover, the Kd at Quadruplex DNA [3] turned out to be 10.8 µM; on Quadruplex DNA [4] it was 2.9 µM; on Quadruplex DNA [6] it was 4.8 µM; at Quadruplex DNA [7], 1.6 µM; on Quadruplex DNA [11], 2.7 µM; at Quadruplex DNA [16] it was 15.9 µM. In addition, in data set [5], the inhibition at 6 µM turned out to be 15.8%. Moreover, the fold change (FC) with Quadruplex DNA [12] is 1.6; in data set [17], 5.4; with Quadruplex DNA [18], 2.8; in the data set on Quadruplex DNA [20] it was 3.2. Moreover, the IC50 at 24 h in [13] is above 50 µM. The inhibition at 3 µM in data set [14] was determined as 22%. For the same compound, the IC50 in the data set with MCF7 stood at 19.8 µM.
